Active and inactive are the calls of the source. The rule behind the calls is not given here.
Experiments:
Tubulin (Sus scrofa) [1] = target: T1, Tubulin (Sus scrofa) (UniProt P02554+P02550); experiment: Induction of porcine brain tubulin polymerization at 10 uM
A549 [2] = experiment: Induction of cell cycle arrest in human A549 cells assessed as accumulation at G0/G1 phase at 2.5 uM incubated for 24 hrs by Muse cell analyzer based flow cytometry (reference value: 63.9%); type: functional
A549 [3] = experiment: Induction of cell cycle arrest in human A549 cells assessed as accumulation at G2/M phase at 2.5 uM incubated for 24 hrs by Muse cell analyzer based flow cytometry (reference value: 22.3 to 24%); type: functional
A549 [4] = experiment: Induction of cell cycle arrest in human A549 cells assessed as accumulation at G2/M phase at 5 uM incubated for 24 hrs by Muse cell analyzer based flow cytometry (reference value: 22.3 to 24%); type: functional
Tubulin (Sus scrofa) [5] = target: T1, Tubulin (Sus scrofa); experiment: Inhibition of porcine brain tubulin polymerization at 10 uM
A549 [6] = experiment: Induction of cell cycle arrest in human A549 cells assessed as increase in accumulation at G2/M phase incubated for 24 hrs by Muse cell analyzer based flow cytometry; type: functional
A549 [7] = experiment: Induction of cell cycle arrest in human A549 cells assessed as accumulation at S phase at 5 uM incubated for 24 hrs by Muse cell analyzer based flow cytometry (reference value: 8%); type: functional
A549 [8] = experiment: Induction of cell cycle arrest in human A549 cells assessed as accumulation at S phase at 2.5 uM incubated for 24 hrs by Muse cell analyzer based flow cytometry (reference value: 8%); type: functional
A549 [9] = experiment: Induction of cell cycle arrest in human A549 cells assessed as accumulation at G0/G1 phase at 5 uM incubated for 24 hrs by Muse cell analyzer based flow cytometry (reference value: 63.9%); type: functional
A549 [10] = experiment: Cytotoxicity against human A549 cells assessed as change in cell morphology incubated for 48 hrs; type: functional, cell-based
A549 [11] = experiment: Antiproliferative activity against human A549 cells assessed as reduction in cell viability after 72 hrs by MTT assay; type: functional, cell-based; details: A549, 72 h
[12] = Drug uptake in cytoplasm of human A549 cells at 250 uM incubated for 3 hrs by Hoechst 33342 staining based confocal laser microscopic method; type: ADME, subcellular; details: a549, 3 h
Procedure, shortened: (§1)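 Live A549 cells were incubated for 3 h with the FITC-linked conjugate at 250 μM, then stained with Hoechst 33342 nuclear dye at 0.1 for 5 min. Live-cell confocal laser microscopy located the green signal in the cytoplasm or nucleus.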

[13] = Drug uptake in nucleus of human A549 cells at 250 uM incubated for 3 hrs by Hoechst 33342 staining based confocal laser microscopic method; type: ADME, subcellular; details: a549, 3 h; procedure, shortened: as §1
A549 [14] = experiment: Induction of cell cycle arrest in human A549 cells assessed as accumulation at G2/M phase at 200 uM incubated for 24 hrs by Muse cell analyzer based flow cytometry (reference value: 16.2%); type: functional

T1 sequence (P02550 whole entry, looked up): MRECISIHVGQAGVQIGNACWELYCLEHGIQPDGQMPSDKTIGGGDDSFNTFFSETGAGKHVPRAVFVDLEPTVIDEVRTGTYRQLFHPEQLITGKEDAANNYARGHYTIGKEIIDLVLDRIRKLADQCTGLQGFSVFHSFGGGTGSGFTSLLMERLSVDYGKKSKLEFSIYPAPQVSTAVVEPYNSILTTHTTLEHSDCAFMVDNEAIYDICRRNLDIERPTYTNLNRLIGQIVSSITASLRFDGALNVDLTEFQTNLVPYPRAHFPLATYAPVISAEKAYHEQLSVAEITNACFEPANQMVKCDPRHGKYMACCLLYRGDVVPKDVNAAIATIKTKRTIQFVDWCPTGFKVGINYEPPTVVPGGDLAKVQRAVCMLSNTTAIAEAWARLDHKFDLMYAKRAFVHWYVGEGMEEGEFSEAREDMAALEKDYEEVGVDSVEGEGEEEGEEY
T1 sequence (P02554 whole entry, looked up): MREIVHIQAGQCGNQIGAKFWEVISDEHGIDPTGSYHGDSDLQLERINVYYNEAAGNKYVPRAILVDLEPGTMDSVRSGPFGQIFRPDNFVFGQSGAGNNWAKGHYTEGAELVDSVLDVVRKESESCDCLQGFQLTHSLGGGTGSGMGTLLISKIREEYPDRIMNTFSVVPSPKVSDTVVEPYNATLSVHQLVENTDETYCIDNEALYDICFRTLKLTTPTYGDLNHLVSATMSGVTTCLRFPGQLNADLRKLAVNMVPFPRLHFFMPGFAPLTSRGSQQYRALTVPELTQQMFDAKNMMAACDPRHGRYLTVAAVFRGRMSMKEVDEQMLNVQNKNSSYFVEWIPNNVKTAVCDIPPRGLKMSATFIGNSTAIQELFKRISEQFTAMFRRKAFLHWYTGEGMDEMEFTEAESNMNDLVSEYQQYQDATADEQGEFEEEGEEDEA

## CC(=O)O[C@H]1C(=O)[C@@]2(C)[C@H]([C@H](OC(=O)c3ccccc3)[C@]3(O)C[C@H](OC(=O)[C@H](O)[C@@H](NC(=O)c4ccccc4)c4ccccc4)C(C)=C1C3(C)C)[C@]1(OC(C)=O)CO[C@@H]1C[C@@H]2O
Tubulin (Sus scrofa) [1]
  Activity: Active

## COC(=O)c1ccc(-c2c(-c3ccccc3)[nH]c3ccccc23)cc1
A549 [2]
  Activity: 40.9%
A549 [3]
  Activity: 41.4 - 42.8%
A549 [4]
  Activity: 70 - 71%
Tubulin (Sus scrofa) [5]
  inhibition: Active
A549 [6]
  Activity: Dose-dependent effect
A549 [7]
  Activity: 7.5%
A549 [8]
  Activity: 9.5%
A549 [9]
  Activity: 10.2%

## O=C(OCCOCCOCCO)c1ccc(-c2c(-c3ccccc3)[nH]c3ccccc23)cc1
A549 [10]
  Activity: Active
A549 [11]
  IC50: 10.2 µM

## O=C(OCCOCCOCCO)c1ccc(-c2[nH]c3ccccc3c2-c2ccccc2)cc1
A549 [11]
  IC50: 29.5 µM

## COC(=O)c1ccc(-c2c(-c3ccccc3)n(CCOCCOCCO)c3ccccc23)cc1
A549 [11]
  IC50: 30.8 µM

## COC(=O)c1ccc(-c2c(-c3ccccc3)c3ccccc3n2CCOCCOCCO)cc1
A549 [11]
  IC50: 41.3 µM

## O=C(OCCOCCOCCOCCOCCOCCNC(=S)Nc1ccc(-c2c3ccc(=O)cc-3oc3cc(O)ccc23)c(C(=O)O)c1)c1ccc(-c2c(-c3ccccc3)[nH]c3ccccc23)cc1
[12]
  Drug uptake: Active
A549 [11]
  IC50: 238 µM
[13]
  Drug uptake: Not Active
A549 [14]
  Activity: 53.3%
